This note sets out measurements from publication PMC5835461 (Journal of Diabetes Investigation, 2017).

Series [1] relates to Japanese patients with type 1 diabetes. Briefly: Safety assessments. Particulars: Japanese T1D patients; 0.2 U/kg single s.c. dose. The class given is in vivo, human. A digest of the protocol: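 Monitored through screening, two single 0.2 U/kg subcutaneous dosing visits and follow-up 7–21 days after second dose. Covered adverse events, injection site reactions, hypoglycemia, safety laboratory parameters, vital signs, physical examination and ECG. Hypoglycemia counted as confirmed if severe (third-party assistance) or plasma glucose <3.1 mmol/L. Summary statistics covered all patients receiving at least one dose.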

The nature of series [2]: Pharmacokinetics: free serum IAsp concentration. In kind it is in vivo, human (Japanese patients with type 1 diabetes). Particulars: Japanese T1D patients; 0.2 U/kg single s.c. dose; least squares mean. A digest of the protocol: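 Randomized, double-blind crossover with 3–12 days between dosing visits. After an overnight fast, patients received 0.2 U/kg subcutaneously into the lower abdominal wall. A euglycemic clamp held BG at 5.5 mmol/L, with sampling from 10 min pre-dose to 12 h post-dose. Free serum IAsp (PEG-precipitated) was measured by validated ELISA (LLOQ 10 pmol/L). Times were taken from raw individual profiles and analysed by linear mixed model.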

Turning to insulin aspart [IAsp], in series [1], the “Confirmed hypoglycemic episodes or injection site reactions” value is listed as “No confirmed hypoglycemic episodes or injection site reactions”, the Serious adverse events entry is given as “no serious adverse events” and the Tolerability entry is given as “well tolerated”. In series [2], the “t Early 50% Cmax” value came out at 29.3 min and the t max is recorded as 68.7 min.
